Published values of several laboratories.
Compare with care: the assays were run in different laboratories.
Target: Acetylcholinesterase (ache, Electrophorus electricus, UniProt O42275)
Observed: enzyme activity
Mode: inhibitor
Method: Ellman

| Structure (SMILES) | IC50 |
| --- | --- |
| CCN(C)C(=O)Oc1ccc(CCC(=O)N2CCC(Cc3ccccc3)CC2)cc1OC | 9.1 µM |
| CCOc1ccc(/C=C/C(=O)N2CCCC(NC(=O)OC(C)(C)C)C2)cc1 (stereo not shown) | > 50 µM |
| CCN(CC)C(=O)Oc1ccc(/C=C/C(=O)NC2CCN(Cc3ccccc3)CC2)cc1OC | 2.3 µM |
| Fc1ccc(Cn2cc(COc3ccc(-c4nnc(-c5ccc(F)cc5)o4)cc3)nn2)cc1 | > 100 µM |
| COc1ccc(-c2csc(N/N=C(/C=C/c3c(Cl)cccc3Cl)C(=O)O)n2)cc1 | 0.499 µM |
| CCN(CC)C(=O)Oc1ccc(CCC(=O)N2CCC(Cc3ccccc3)CC2)cc1OC | 9.3 µM |
| COc1ccc(-c2nnc(-c3ccc(OCc4cn(Cc5ccc(Cl)cc5)nn4)cc3)o2)cc1 | > 100 µM |
| O=C(O)C(/C=C/c1c(Cl)cccc1Cl)=N\Nc1nc(-c2ccc(Br)cc2)cs1 | 0.655 µM |
| COc1cccc(/C=C/C(=O)N2CCCC(NC(=O)OC(C)(C)C)C2)c1 (stereo not shown) | > 50 µM |
| O=C(O)C(/C=C/c1c(Cl)cccc1Cl)=N\Nc1nc(-c2ccc(F)cc2)cs1 | 0.299 µM |
| O=[N+]([O-])c1ccc(-c2nnc(-c3ccc(OCc4cn(Cc5ccc(Cl)cc5)nn4)cc3)o2)cc1 | > 100 µM |
| CC(C)(C)OC(=O)NC1CCCN(C(=O)/C=C/c2cccc(F)c2)C1 (stereo not shown) | 37.7 µM |
| COc1ccc(-c2nnc(-c3ccc(OCc4cn(Cc5ccc(F)cc5)nn4)cc3)o2)cc1 | > 100 µM |
| COc1ccccc1/C=C/C(=O)N1CCCC(NC(=O)OC(C)(C)C)C1 (stereo not shown) | > 50 µM |
| CCN(C)C(=O)Oc1ccc(CCC(=O)N2CCN(Cc3ccccc3)CC2)cc1 | 7.8 µM |
| COc1ccc(-c2nnc(-c3ccc(OCc4cn(Cc5ccc(C)cc5)nn4)cc3)o2)cc1 | > 100 µM |
| CCN(C)C(=O)Oc1ccc(CCC(=O)N2CCN(Cc3ccccc3)CC2)cc1OC | 12.2 µM |
| CCOc1ccc(/C=C/C(=O)N2CCCC(NC(=O)OC(C)(C)C)C2)cc1OC (stereo not shown) | 35.2 µM |
| COc1cc(CCC(=O)N2CCC(Cc3ccccc3)CC2)ccc1OC(=O)N(C)C | 8.6 µM |
| Cc1ccc(/C=C/C(=O)N2CCCC(NC(=O)OC(C)(C)C)C2)cc1 (stereo not shown) | > 50 µM |
| Cc1ccc(Cn2cc(COc3ccc(-c4nnc(-c5ccc([N+](=O)[O-])cc5)o4)cc3)nn2)cc1 | > 100 µM |
| CC(C)(C)OC(=O)NC1CCCN(C(=O)/C=C/c2cccc(Cl)c2)C1 (stereo not shown) | > 50 µM |
| Cc1ccc(Cn2cc(COc3ccc(-c4nnc(-c5ccccc5)o4)cc3)nn2)cc1 | > 100 µM |
| CCN(C)C(=O)Oc1ccc(CCC(=O)N(CC)CC)cc1OC | 19.5 µM |
| CC(C)(C)OC(=O)NC1CCCN(C(=O)/C=C/c2cccc([N+](=O)[O-])c2)C1 (stereo not shown) | 35.1 µM |
